Measured values: ChEMBL document CHEMBL2311516, “Structure-activity relationship studies of argiotoxins: selective and potent inhibitors of ionotropic glutamate receptors” (J Med Chem, 2013)

Legend:
Rattus norvegicus [1] = species on record: Rattus norvegicus; experiment: Selectivity ratio of IC50 for rat GluA1 receptor flip form to IC50 for rat GluN1/2A receptor
In short: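 Ratio IC50(GluA1)/IC50(GluN1/2A), each IC50 from composite dose−response data of 5 to 10 oocytes in two-electrode voltage clamp. GluA1_i driven by 300 μM glutamate; GluN1/2A driven by 100 μM glutamate plus 100 μM glycine; antagonist coapplied.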

[2] = target: Glutamate NMDA receptor; Grin1/Grin2a (Rattus norvegicus, UniProt P35439+Q00959); experiment: Inhibition of rat GluN1/2A receptor expressed in Xenopus laevis oocyte assessed as glutamate and glycine-induced current at holding potentials from -80 to -40 mV by two electrode voltage clamp analysis
Chain of Glutamate NMDA receptor; Grin1/Grin2a (Q00959 whole entry, other chains not shown): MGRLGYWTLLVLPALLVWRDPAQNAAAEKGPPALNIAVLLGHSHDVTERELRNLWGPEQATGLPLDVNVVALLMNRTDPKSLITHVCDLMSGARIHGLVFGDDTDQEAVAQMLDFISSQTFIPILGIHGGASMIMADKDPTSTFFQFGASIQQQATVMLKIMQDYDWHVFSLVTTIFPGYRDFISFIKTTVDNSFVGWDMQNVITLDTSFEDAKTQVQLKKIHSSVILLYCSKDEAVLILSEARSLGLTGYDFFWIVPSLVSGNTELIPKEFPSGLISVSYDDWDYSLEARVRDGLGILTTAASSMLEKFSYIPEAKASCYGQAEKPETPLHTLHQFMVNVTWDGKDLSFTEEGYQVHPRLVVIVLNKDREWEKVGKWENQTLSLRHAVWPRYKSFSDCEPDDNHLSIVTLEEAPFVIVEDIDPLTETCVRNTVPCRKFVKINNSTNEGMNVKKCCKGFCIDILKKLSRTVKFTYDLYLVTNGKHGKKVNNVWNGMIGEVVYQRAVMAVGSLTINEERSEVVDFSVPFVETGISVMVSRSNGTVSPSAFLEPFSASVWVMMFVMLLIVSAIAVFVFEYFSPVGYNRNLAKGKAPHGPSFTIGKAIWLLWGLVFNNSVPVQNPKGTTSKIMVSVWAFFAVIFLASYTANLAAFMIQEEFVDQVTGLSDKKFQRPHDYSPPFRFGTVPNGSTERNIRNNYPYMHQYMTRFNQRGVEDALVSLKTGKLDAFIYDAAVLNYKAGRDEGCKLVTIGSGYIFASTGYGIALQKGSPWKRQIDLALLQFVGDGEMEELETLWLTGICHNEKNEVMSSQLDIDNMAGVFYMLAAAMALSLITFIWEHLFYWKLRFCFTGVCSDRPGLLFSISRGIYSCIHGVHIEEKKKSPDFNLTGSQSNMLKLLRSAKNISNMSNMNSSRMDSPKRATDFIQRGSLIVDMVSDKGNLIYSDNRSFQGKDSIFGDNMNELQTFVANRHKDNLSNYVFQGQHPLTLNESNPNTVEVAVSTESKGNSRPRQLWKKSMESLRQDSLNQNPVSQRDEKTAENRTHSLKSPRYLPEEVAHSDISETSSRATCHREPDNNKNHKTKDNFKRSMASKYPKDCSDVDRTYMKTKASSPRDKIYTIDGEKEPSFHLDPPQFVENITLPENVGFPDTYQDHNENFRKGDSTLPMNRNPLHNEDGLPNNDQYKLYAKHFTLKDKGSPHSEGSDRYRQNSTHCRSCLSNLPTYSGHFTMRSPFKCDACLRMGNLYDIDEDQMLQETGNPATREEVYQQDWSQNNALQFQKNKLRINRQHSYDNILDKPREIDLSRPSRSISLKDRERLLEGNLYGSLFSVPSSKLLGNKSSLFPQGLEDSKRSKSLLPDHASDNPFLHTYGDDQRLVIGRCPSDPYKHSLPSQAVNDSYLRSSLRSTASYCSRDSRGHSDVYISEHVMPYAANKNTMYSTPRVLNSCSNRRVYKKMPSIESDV
In short: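 Oocytes injected with 25 nL GluN1/N2A cRNA (1:1, 0.05 ng/nL), held at 17 °C in Barth's medium with gentamicin, recorded 3−6 days later by two-electrode voltage clamp in frog Ringer's. Current evoked by 100 μM L-glutamate plus 100 μM glycine, antagonist coapplied at rising levels; holding potentials −40, −60, −80 mV. IC50 from logistic fit, triplicate curves.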

Glutamate receptor 1 = Glutamate receptor 1 (Rattus norvegicus, UniProt P19490); experiment: Inhibition of rat GluA1 receptor flip form expressed in Xenopus laevis oocyte assessed as glutamate-induced current at holding potentials from -80 to -40 mV by two electrode voltage clamp analysis
Chain of Glutamate receptor 1 (P19490 whole entry, the tested form may be a part): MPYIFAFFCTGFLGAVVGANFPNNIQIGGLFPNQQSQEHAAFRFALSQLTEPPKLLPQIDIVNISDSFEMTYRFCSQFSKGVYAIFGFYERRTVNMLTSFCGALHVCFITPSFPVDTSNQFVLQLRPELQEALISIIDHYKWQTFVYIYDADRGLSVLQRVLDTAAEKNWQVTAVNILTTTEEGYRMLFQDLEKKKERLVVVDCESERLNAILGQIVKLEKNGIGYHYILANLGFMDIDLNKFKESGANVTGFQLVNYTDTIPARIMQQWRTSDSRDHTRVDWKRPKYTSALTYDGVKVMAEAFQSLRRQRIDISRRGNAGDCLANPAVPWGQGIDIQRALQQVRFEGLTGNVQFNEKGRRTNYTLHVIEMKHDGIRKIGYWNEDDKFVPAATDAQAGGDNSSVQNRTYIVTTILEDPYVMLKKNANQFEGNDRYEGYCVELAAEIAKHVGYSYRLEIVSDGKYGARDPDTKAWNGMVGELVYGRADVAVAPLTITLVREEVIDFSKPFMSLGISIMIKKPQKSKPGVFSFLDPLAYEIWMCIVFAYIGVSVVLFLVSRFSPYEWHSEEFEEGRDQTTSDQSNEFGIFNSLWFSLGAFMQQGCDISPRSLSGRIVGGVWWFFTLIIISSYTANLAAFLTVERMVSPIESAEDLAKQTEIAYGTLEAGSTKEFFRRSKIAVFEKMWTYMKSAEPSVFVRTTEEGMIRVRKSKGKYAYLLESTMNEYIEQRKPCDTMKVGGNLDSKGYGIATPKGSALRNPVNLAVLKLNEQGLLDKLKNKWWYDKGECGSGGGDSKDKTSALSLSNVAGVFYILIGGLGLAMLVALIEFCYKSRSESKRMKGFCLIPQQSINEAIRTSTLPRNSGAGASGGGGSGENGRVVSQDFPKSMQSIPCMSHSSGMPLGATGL
In short: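 Oocytes injected with 25 nL GluA1_i cRNA (1 ng/nL), kept at 17 °C in Barth's medium with gentamicin, recorded 3−6 days later under two-electrode voltage clamp in frog Ringer's superfusion. Current evoked by 300 μM L-glutamate, then increasing antagonist coapplied with agonist; holding potentials −40, −60, −80 mV. Per-oocyte logistic fit for IC50, triplicate curves.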

Rattus norvegicus [3] = species on record: Rattus norvegicus; experiment: Selectivity ratio of IC50 for rat GluN1/2A receptor to IC50 for rat GluA1 receptor flip form
In short: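 Ratio IC50(GluN1/2A)/IC50(GluA1), each IC50 from composite dose−response data of 5 to 10 oocytes in two-electrode voltage clamp. GluA1_i driven by 300 μM glutamate; GluN1/2A driven by 100 μM glutamate plus 100 μM glycine; antagonist coapplied.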

Structure (SMILES) | Ratio IC50 (Rattus norvegicus [1]) | IC50 [2] [µM] | IC50 (Glutamate receptor 1) [µM] | Ratio IC50 (Rattus norvegicus [3])
N=C(N)NCCC[C@H](N)C(=O)NCCCCCCCCCNCCCNC(=O)[C@H](CC(N)=O)NC(=O)Cc1ccc(O)cc1O | < 0.06 | > 3 | 0.171 | < 0.06
N=C(N)NCCC[C@H](N)C(=O)NCCCCCCCCNCCCCNC(=O)[C@H](CC(N)=O)NC(=O)Cc1ccc(O)cc1O | 0.08 | 0.231 | 0.019 | 12
N=C(N)NCCC[C@H](N)C(=O)NCCCNCCCNCCCCCNC(=O)[C@H](CC(N)=O)NC(=O)Cc1ccc(O)cc1O | 8 | 0.01 |  | 
N=C(N)NCCC[C@H](N)C(=O)NCCCNCCCCCCCCCNC(=O)[C@H](CC(N)=O)NC(=O)Cc1ccc(O)cc1O | 32 |  |  | 
N=C(N)NCCC[C@H](N)C(=O)NCCCCCNCCCCCCCNC(=O)[C@H](CC(N)=O)NC(=O)Cc1ccc(O)cc1O | 7 |  |  | 
NC(=O)C[C@H](NC(=O)Cc1ccc(O)cc1O)C(=O)NCCCCCCCNCCCCCNC(=O)[C@@H](N)CCCN=C(N)N |  | 0.017 | 0.118 | 
NC(=O)C[C@H](NC(=O)Cc1ccc(O)cc1O)C(=O)NCCCCCCCCCNCCCNC(=O)[C@@H](N)CCCN=C(N)N |  | 0.014 | 0.454 | 
N=C(N)NCCC[C@H](N)C(=O)NCCCCNCCCCCCCCNC(=O)[C@H](CC(N)=O)NC(=O)Cc1ccc(O)cc1O | 10 |  |  | 
N=C(N)NCC[C@@H](N)C(=O)NCCCCCNCCCCCCCNC(=O)[C@@H](NC(=O)Cc1ccc(O)cc1O)c1c[nH]c2ccccc12 | 3.4 |  |  | 
NC(=O)C[C@H](NC(=O)Cc1ccc(O)cc1O)C(=O)NCCCCCCCCNCCCCNC(=O)[C@@H](N)CCCN=C(N)N |  | 0.008 | 0.083 | 
N=C(N)NCCC[C@H](N)C(=O)NCCCCCCCNCCCCCNC(=O)[C@H](CC(N)=O)NC(=O)Cc1ccc(O)cc1O | 0.09 | 0.842 | 0.078 | 11
N=C(N)NCC[C@@H](N)C(=O)NCCCCCNCCCCCCCNC(=O)[C@H](CC(=O)O)NC(=O)Cc1ccc(O)cc1O | 0.07 | 2.23 | 0.167 | 13
N=C(N)NCCC[C@H](N)C(=O)NCCCCCCNCCCCCCNC(=O)[C@H](CC(N)=O)NC(=O)Cc1ccc(O)cc1O | 2 | 0.021 | 0.046 | 
